Experimental data: ChEMBL document CHEMBL5653630, “Activation of the p53-MDM4 regulatory axis defines the anti-tumour response to PRMT5 inhibition through its role in regulating cellular splicing” (Sci Rep, 2018)
Active and inactive are the calls of the source. No cut-off for these calls is given here.

Legend:
HCC1806 = assay: Antiproliferative activity against human HCC1806 cells assessed as cell growth inhibition incubated for 6 days by celltiter-glo assay; assay type: functional; details: HCC1806, 144 h, time 6 day
How it was run: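 Cells were seeded in 384-well plates and incubated 24 h, then treated in duplicate with a 20-point, 2-fold dilution series (top dose ≤29 μM, ≤0.15% DMSO) for 6 days. CellTiter-Glo luminescence was read on day 0 and day 6. A 4-parameter fit was used, and curves needed at least 1.5 population doublings. gIC50 is the midpoint of the growth window between DMSO and T0.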

J82 = assay: Antiproliferative activity against human J82 cells assessed as cell growth inhibition incubated for 6 days by celltiter-glo assay; assay type: functional; details: J82, 144 h, time 6 day
How it was run: (§1)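 Cells seeded in 384-well plates at an optimized density and held 24 h. Day 0: treated in duplicate with a 20-point two-fold series (top dose ≤29 μM, ≤0.15% DMSO) and incubated 6 days. CellTiter-Glo luminescence read at Day 0 and Day 6. Four-parameter fit. gIC50 = midpoint of the growth window between DMSO and T0. Curves required ≥1.5 population doublings.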

JM1 = assay: Antiproliferative activity against human JM1 cells assessed as cell growth inhibition incubated for 6 days by celltiter-glo assay; assay type: functional; details: JM1, 144 h, time 6 day; how it was run: as §1
JVM-2 = assay: Antiproliferative activity against human JVM-2 cells assessed as cell growth inhibition incubated for 6 days by celltiter-glo assay; assay type: functional; details: JVM-2, 144 h, time 6 day; how it was run: as §1
LN-229 = assay: Antiproliferative activity against human LN-229 cells assessed as cell growth inhibition incubated for 6 days by celltiter-glo assay; assay type: functional; details: LN-229, 144 h, time 6 day; how it was run: as §1
MDA-MB-453 = assay: Antiproliferative activity against human MDA-MB-453 cells assessed as cell growth inhibition incubated for 6 days by celltiter-glo assay; assay type: functional; details: MDA-MB-453, 144 h, time 6 day; how it was run: as §1
[1] = Antiproliferative activity against human MINO cells assessed as cell growth inhibition incubated for 6 days by celltiter-glo assay; assay type: functional; details: 144 h, time 6 day; how it was run: as §1
NCI-H526 = assay: Antiproliferative activity against human NCI-H526 cells assessed as cell growth inhibition incubated for 6 days by celltiter-glo assay; assay type: functional; details: NCI-H526, 144 h, time 6 day; how it was run: as §1
Pfeiffer = assay: Antiproliferative activity against human Pfeiffer cells assessed as cell growth inhibition incubated for 6 days by celltiter-glo assay; assay type: functional; details: 144 h, time 6 day; how it was run: as §1
RCK8 = assay: Antiproliferative activity against human RCK8 cells assessed as cell growth inhibition incubated for 6 days by celltiter-glo assay; assay type: functional; details: RCK8, 144 h, time 6 day; how it was run: as §1
SU-DHL-8 = assay: Antiproliferative activity against human SU-DHL-8 cells assessed as cell growth inhibition incubated for 6 days by celltiter-glo assay; assay type: functional; details: SU-DHL-8, 144 h, time 6 day; how it was run: as §1
T-24 = assay: Antiproliferative activity against human T24 cells assessed as cell growth inhibition incubated for 6 days by celltiter-glo assay; assay type: functional; details: T-24, 144 h, time 6 day; how it was run: as §1
Z-138 [2] = assay: Antitumor activity against human Z138 cells xenografted in po dosed mouse measured for 21 days; assay type: functional, organism-based; details: dose lower […], dose upper 200.0 mg/kg, time 21.0 day
Z-138 [3] = assay: In vivo inhibition of PRMT5 in human Z138 cells xenografted in mouse assessed as increase in PHLDA3 expression at 100 mg/kg, po BID measured for 7 days; assay type: functional, organism-based; details: time 7.0 day
C-4-II = assay: Antiproliferative activity against human C-4-II cells assessed as cell growth inhibition incubated for 10 days; assay type: functional; details: 240 h, time 10 day
How it was run: (§2)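 Cells kept in RPMI-1640 with 10% FBS, 2 mM L-alanyl-L-glutamine and 1 mM Na pyruvate (or a special medium) at 37°C, 5% CO2. Compound added 24 h after seeding, 10 concentrations in 3.16-fold dilution, 0.1% DMSO final. Medium replaced and cells re-dosed at 168 h; 240 h incubation. Nuclei fixed, dye-stained and imaged. gIC50 = growth midway between untreated and time-zero cell counts, from a 4-parameter fit.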

HeLa = assay: Antiproliferative activity against human HeLa cells assessed as cell growth inhibition incubated for 10 days; assay type: functional; details: 240 h, time 10 day
How it was run: (§3)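 Outsourced panel run in 384-well plates. Cells were grown in RPMI-1640/10% FBS or a special medium at 37°C, 5% CO2. Compound was added 24 h after seeding as a 10-point, 3.16-fold series in 0.1% DMSO. Medium was refreshed and cells re-dosed at 168 h, with a time-zero plate kept. At 240 h cells were fixed, nuclei stained and imaged. gIC50 is growth midway between untreated and time zero, from a 4-parameter fit.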

BV-173 = assay: Antiproliferative activity against human BV-173 cells assessed as cell growth inhibition incubated for 10 days; assay type: functional; details: BV-173, 240 h, time 10 day; how it was run: as §2
SR = assay: Antiproliferative activity against human SR cells assessed as cell growth inhibition incubated for 10 days; assay type: functional; details: 240 h, time 10 day
AN3-CA = assay: Antiproliferative activity against human AN3-CA cells assessed as cell growth inhibition incubated for 10 days; assay type: functional; details: 240 h, time 10 day; how it was run: as §2
H4 = assay: Antiproliferative activity against human H4 cells assessed as cell growth inhibition incubated for 10 days; assay type: functional; details: H4, 240 h, time 10 day; how it was run: as §3
SCC-25 = assay: Antiproliferative activity against human SCC-25 cells assessed as cell growth inhibition incubated for 10 days; assay type: functional; details: SCC-25, 240 h, time 10 day
HMCB cell line = assay: Antiproliferative activity against human HMCB cell line assessed as cell growth inhibition incubated for 10 days; assay type: functional; details: 240 h, time 10 day; how it was run: as §3
[4] = Antiproliferative activity against human C32TG cells assessed as cell growth inhibition incubated for 10 days; assay type: functional; details: 240 h, time 10 day; how it was run: as §2
MeWo = assay: Antiproliferative activity against human MeWo cells assessed as cell growth inhibition incubated for 10 days; assay type: functional; details: 240 h, time 10 day
RPMI-7951 = assay: Antiproliferative activity against human RPMI-7951 cells assessed as cell growth inhibition incubated for 10 days; assay type: functional; details: RPMI-7951, 240 h, time 10 day
SK-MES-1 = assay: Antiproliferative activity against human SK-MES-1 cells assessed as cell growth inhibition incubated for 10 days; assay type: functional; details: SK-MES-1, 240 h, time 10 day
HPAF-II = assay: Antiproliferative activity against human HPAF-II cells assessed as cell growth inhibition incubated for 10 days; assay type: functional; details: 240 h, time 10 day; how it was run: as §3
Hs 766 = assay: Antiproliferative activity against human Hs766T cells assessed as cell growth inhibition incubated for 10 days; assay type: functional; details: Hs 766, 240 h, time 10 day
How it was run: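 Eurofins panel, 384-well. Cells kept in RPMI-1640 with 10% FBS, 2 mM L-alanyl-L-glutamine and 1 mM Na pyruvate, or in a special medium, at 37°C under 5% CO2. Compound added 24 h after seeding as 10 concentrations in 3.16-fold steps, 0.1% DMSO final. Medium replaced and compound re-dosed at 168 h. After 240 h, cells fixed and nuclei stained for imaging. gIC50 = growth midway between untreated cells and time-zero count.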

MG-63 = assay: Antiproliferative activity against human MG-63 cells assessed as cell growth inhibition incubated for 10 days; assay type: functional; details: MG-63, 240 h, time 10 day
639-V = assay: Antiproliferative activity against human 639-V cells assessed as cell growth inhibition incubated for 10 days; assay type: functional; details: 240 h, time 10 day; how it was run: as §2
SW 954 = assay: Antiproliferative activity against human SW 954 cells assessed as cell growth inhibition incubated for 10 days; assay type: functional; details: SW 954, 240 h, time 10 day

Row | GI50 (HCC1806) | GI50 (MDA-MB-453) | GI50 (NCI-H526) | GI50 (SU-DHL-8) | Compound | GI50 (J82) | GI50 (JM1) | GI50 (JVM-2) | GI50 (LN-229) | GI50 [1] | GI50 (Pfeiffer) | GI50 (RCK8) | GI50 (T-24) | also measured
1 | 98 nM | 29 nM | 275 nM | 53 nM | CC(=O)N1CCC(Nc2cc(C(=O)NC[C@H](O)CN3CCc4ccccc4C3)ncn2)CC1 [PEMRAMETOSTAT] | 29300 nM | 79 nM | 9 nM | 254 nM | 130 nM | 421 nM | 529 nM | 765 nM | Activity (Z-138 [2]): Dose-Dependent Effect; inhibition (Z-138 [3]): Active
2 | 261 nM | 343 nM | 138 nM | 1220 nM | O=C(NC[C@H](O)CN1CCc2ccccc2C1)c1ccnc(NC2CCC2)c1 | 20900 nM | 76 nM | 172 nM | 1150 nM | 536 nM | 352 nM | 2110 nM | 650 nM | GI50 (C-4-II): 266 nM; GI50 (HeLa): 230 nM; GI50 (BV-173): 10.6 nM; GI50 (SR): 275 nM; GI50 (AN3-CA): 254 nM; GI50 (H4): 151 nM; GI50 (SCC-25): 273 nM; GI50 (HMCB cell line): 666 nM; GI50 [4]: 103 nM; GI50 (MeWo): 249 nM; GI50 (RPMI-7951): 44.2 nM; GI50 (SK-MES-1): 807 nM; GI50 (HPAF-II): 154 nM; GI50 (Hs 766): 1120 nM; GI50 (MG-63): 96 nM; GI50 (639-V): 342 nM; GI50 (SW 954): 10000 nM
